ChEMBL document CHEMBL1128448, “Synthesis and antifungal activity of new azole derivatives containing an N-acylmorpholine ring” (1995)
In brackets after ≈: the same amount, converted by molar mass.

How the values were obtained:
Assay type in all cases: functional
Mus sp. [1] = experiment: In vivo evaluation of % survival rate after peroral administration on 3rd day at dose 2.5 mg/kg; conditions: Mus sp., po
Mus sp. [2] = experiment: In vivo evaluation of % survival rate after peroral administration on 5th day at dose 1 mg/kg; conditions: route oral, 1 mg/kg
Mus sp. [3] = experiment: In vivo evaluation of % survival rate after peroral administration on 9th day at dose 2.5 mg/kg; conditions: Mus sp., po
Candida tropicalis = experiment: In vitro evaluation of minimum inhibitory concentration against Candida tropicalis 2.11
How it was run: (§1)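 Stocks are 800 μg/mL in 50% ethanol. Each plate gets 10 μL of inoculum at 10^5 cfu/mL. Incubation at 25 °C, 48 h for yeasts and 120 h for dermatophytes and molds. Organisms are ATCC strains or clinical isolates.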

Mus sp. [4] = experiment: In vivo evaluation of % survival rate after peroral administration on 7th day at dose 2.5 mg/kg; conditions: Mus sp., po
Candida albicans [5] = experiment: In vitro Evaluation of minimum inhibitory concentration against Candida albicans 76; how it was run: as §1
Mus sp. [6] = experiment: In vivo evaluation of % survival rate after peroral administration on 5th day at dose 2.5 mg/kg; conditions: Mus sp., po
[7] = tested on: Meyerozyma guilliermondii; experiment: In vitro Evaluation of minimum inhibitory concentration against Candida guilliermondii 26; how it was run: as §1
Candida albicans [8] = experiment: […] Evaluation of minimum inhibitory concentration against Candida albicans 406; how it was run: as §1
Candida parapsilosis = experiment: In vitro evaluation of minimum inhibitory concentration against Candida parapsilosis 61; how it was run: as §1
Rhodotorula mucilaginosa = experiment: In vitro evaluation of minimum inhibitory concentration against Rhodotorula rubra 16; how it was run: as §1
Mus sp. [9] = experiment: In vivo evaluation of % survival rate after peroral administration on 9th day at dose 1 mg/kg; conditions: route oral, 1 mg/kg
Aspergillus flavus = experiment: In vivo Evaluation of minimum inhibitory concentration against Aspergillus flavus 19; conditions: in the assay text read “In vitro” for “In vivo”; how it was run: as §1
Kluyveromyces marxianus = experiment: In vitro evaluation of minimum inhibitory concentration against Candida pseudotropicalis 13; how it was run: as §1
Candida albicans [10] = experiment: […] Evaluation of minimum inhibitory concentration against Candida albicans 60; how it was run: as §1
Mus sp. [11] = experiment: In vivo evaluation of % survival rate after peroral administration on 7th day at dose 1 mg/kg; conditions: route oral, 1 mg/kg

C[C@H]1N(C(=O)c2ccc(C(F)(F)F)cc2)CC(=O)O[C@@]1(Cn1cncn1)c1ccc(Cl)cc1Cl (racemic)
survival at 2.5 mg/kg (Mus sp. [1]): 100% | Survival (Mus sp. [2]): 80% | survival at 2.5 mg/kg (Mus sp. [3]): 100% | MIC (Candida tropicalis): 80 µg/mL (≈ 156 µM) | survival at 2.5 mg/kg (Mus sp. [4]): 100% | MIC (Candida albicans [5]): 20 µg/mL (≈ 39 µM) | survival at 2.5 mg/kg (Mus sp. [6]): 100% | MIC [7]: 80 µg/mL (≈ 156 µM) | MIC (Candida albicans [8]): 5 µg/mL (≈ 9.74 µM) | MIC (Candida parapsilosis): 40 µg/mL (≈ 77.9 µM) | MIC (Rhodotorula mucilaginosa): 80 µg/mL (≈ 156 µM) | Survival (Mus sp. [9]): 45% | MIC (Aspergillus flavus): > 80 µg/mL | MIC (Kluyveromyces marxianus): 20 µg/mL (≈ 39 µM) | MIC (Candida albicans [10]): 10 µg/mL (≈ 19.5 µM) | Survival (Mus sp. [11]): 55%
